Results reported in ChEMBL document CHEMBL1128214, “Structure-based design of sulfonamide-substituted non-peptidic HIV protease inhibitors” (J Med Chem, 1995).
Values belong to the molecule of their own block, whether it stands above or below them.

Assays:
[1] = test system: Human immunodeficiency virus 1; experiment: Antiviral potency of compound determined against human immunodeficiency virus type 1; type: functional, organism-based
Procedure, shortened: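 Antiviral activity measured in MT4 cells acutely infected with HIV-1 IIIB; potency reported as IC50.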

[2] = target: Human immunodeficiency virus type 1 protease (Human immunodeficiency virus 1, UniProt Q72874); experiment: Inhibitory activity against HIV-1 protease
[3] = Maximum concentration was determined in an aqueous sodium hydroxide solution adjusted to pH 10 at 5 mg/kg dosage administered perorally in rats; type: ADME, organism-based; set-up: dose 5 mg/kg, route oral; settings: rat, in vivo, po
Procedure, shortened: (§1)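 Single oral dose given as an aqueous sodium hydroxide solution adjusted to pH 10. Plasma concentrations were followed over time. Cmax, tmax and bioavailability (F) were calculated from the time-course data by noncompartmental analysis. Values are mean ± SD.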

[4] = Bioavailability (F) was determined in an aqueous sodium hydroxide solution adjusted to pH 10 at 5 mg/kg dosage administered perorally in rats; type: ADME, organism-based; settings: eutheria, in vivo, po; procedure, shortened: as §1
[5] = The half life time estimated was determined in an aqueous sodium hydroxide solution adjusted to pH 10 at 2.5 mg/kg dosage administered intravenously in rats; type: ADME, organism-based; set-up: dose 2.5 mg/kg, route intravenous; settings: rat, in vivo, iv
Procedure, shortened: (§2)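 Plasma concentration–time data were analysed by noncompartmental methods. The […] (β) and half-life were estimated, and total body clearance and steady-state volume of distribution were calculated. Values are mean ± SD.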

[6] = The total body administered intravenously in dog; type: ADME, organism-based, Canis lupus familiaris; settings: in vivo, iv, read-out: Vss; procedure, shortened: as §2
[7] = The half life time estimated was determined in an aqueous sodium hydroxide solution adjusted to pH 10 at 5 mg/kg dosage administered intravenously in dog; type: ADME, organism-based; set-up: dose 5 mg/kg, route intravenous; settings: in vivo, iv; procedure, shortened: as §2
[8] = Maximum concentration was determined in an aqueous sodium hydroxide solution adjusted to pH 10 at 10 mg/kg dosage administered perorally in dog; type: ADME, organism-based, Canis lupus familiaris; set-up: dose 10 mg/kg, route oral; settings: in vivo, po; procedure, shortened: as §1
[9] = Time of maximum concentration was determined in an aqueous sodium hydroxide solution adjusted to pH 10 at 5 mg/kg dosage administered perorally in rats; type: ADME, organism-based; set-up: dose 5 mg/kg, route oral; settings: rat, in vivo, po; procedure, shortened: as §1
[10] = Bioavailability (F) was determined in an aqueous sodium hydroxide solution adjusted to pH 10 at 10 mg/kg dosage administered perorally in dog; type: ADME, organism-based; settings: eutheria, in vivo, po; procedure, shortened: as §1
[11] = Time of maximum concentration was determined in an aqueous sodium hydroxide solution adjusted to pH 10 at 10 mg/kg dosage administered perorally in dog; type: ADME, organism-based, Canis lupus familiaris; set-up: dose 10 mg/kg, route oral; settings: in vivo, po; procedure, shortened: as §1
[12] = The steady-state volume of distribution was determined in an aqueous sodium hydroxide solution adjusted to pH 10 at 2.5 mg/kg administered intravenously dosage in rats; type: ADME, organism-based; set-up: dose 2.5 mg/kg, route intravenous; settings: rat, in vivo, iv, read-out: Vss; procedure, shortened: as §2

- IC50 [1]: 5000 nM
Compound: O=c1c2c(oc(O)c1C(c1cccc(NS(=O)(=O)c3ccccc3)c1)C1CC1)CCCCCC2 (stereo not drawn)

Compound: Cc1cccc(S(=O)(=O)Nc2cccc(C(c3c(O)c4c(oc3=O)CCCCCC4)C3CC3)c2)c1 (stereo not drawn)
- Ki [2]: 5 nM
- IC50 [1]: 4000 nM

- Cmax [3]: 24.2 µM
- bioavailability [4]: 41.9%
- half-life [5]: 3 h
- Vd [6]: 0.084 L/kg
- IC50 [1]: 1500 nM
- half-life [7]: 6.3 h
- Cmax [8]: 156 µM
- Tmax [9]: 1 h
- bioavailability [10]: 76.7%
- Tmax [11]: 1 h
- Vd [12]: 0.11 L/kg
Compound: N#Cc1ccc(S(=O)(=O)Nc2cccc(C(c3c(O)c4c(oc3=O)CCCCCC4)C3CC3)c2)cc1 (stereo not drawn)

Compound: Cc1ccccc1S(=O)(=O)Nc1cccc(C(c2c(O)c3c(oc2=O)CCCCCC3)C2CC2)c1 (stereo not drawn)
- Ki [2]: 9 nM
- IC50 [1]: > 10000 nM

Compound: Cc1ccc(S(=O)(=O)Nc2cccc(C(c3c(O)c4c(oc3=O)CCCCCC4)C3CC3)c2)cc1 (stereo not drawn)
- Ki [2]: 3 nM
- IC50 [1]: 3600 nM
